# This is one part of a sample in which hits are shown more often than they occur.
# IDH1 mut inh: blocks human IDH1 R132H reductase activity | O75874 | diaphorase/resazurin fluorescence, 60 min | inhibition, % at 10 µM | 70,000 tested, 0.18% active | AID 624101; in the data active = inhibition above about 34%
# Target sequence (O75874 whole entry R132H): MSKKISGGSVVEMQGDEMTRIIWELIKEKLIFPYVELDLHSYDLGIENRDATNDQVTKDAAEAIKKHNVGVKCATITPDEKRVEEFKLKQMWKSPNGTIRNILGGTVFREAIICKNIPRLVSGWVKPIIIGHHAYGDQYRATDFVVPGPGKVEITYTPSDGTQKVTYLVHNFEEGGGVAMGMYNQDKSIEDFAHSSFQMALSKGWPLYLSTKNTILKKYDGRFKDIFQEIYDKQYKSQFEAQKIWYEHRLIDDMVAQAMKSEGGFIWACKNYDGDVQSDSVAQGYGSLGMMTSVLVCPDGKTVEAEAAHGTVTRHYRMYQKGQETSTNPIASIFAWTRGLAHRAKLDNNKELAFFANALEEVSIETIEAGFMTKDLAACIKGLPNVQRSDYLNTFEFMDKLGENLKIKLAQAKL
# GASC1 inh: inhibitors of human demethylase GASC-1 KDM4C; Q9H3R0; 96,000 tested, 0.15% active; GST-KDM4C 2-372, H3K9me3 peptide, LANCE TR-FRET; inhibition, % at 12.5 µM;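 active = mean replicate inhibition above about 25%, with at least 55% of replicates also reaching it, limit read from the data, passing the limit was not always enough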
#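 Material: GST-tagged GASC-1 (JMJD2C) catalytic fragment, aa 2-372. Input: enzyme final amount 10 nM. Medium: HEPES buffer, pH 7.5, plus ascorbate. Reagent: H3K9me3 peptide substrate, Fe(II), 2-oxoglutarate. Doses: single dose. Times: reaction 30 min RT, detection step 1 h RT. Measured by: LANCE TR-FRET. Evaluation: Fall in 671/618 emission ratio as inhibition.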
# Pf Dd2 inh: inhibitors of Plasmodium falciparum Dd2 growth; P. falciparum Dd2 growth, SYBR Green, 72 h; stronger effect = lower value; activity change, % at 10 µM; 94,000 tested, 2.3% active; in the data active = activity change below about -80%
# Hits are given with their value; 0 = inactive; ? = inconclusive; - = not tested or not shown; ! = not confirmed by another sample.
SMILES,IDH1 mut inh,GASC1 inh,Pf Dd2 inh
O=C(C[C@H]1CC[C@H]2[C@@H](COC[C@H](O)CN2CC2CC2)O1)NCc1ccc(Cl)cc1,-,0,0
C[C@@H]1CN([C@H](C)CO)C(=O)c2cccc(NS(=O)(=O)c3ccccc3)c2O[C@H]1CN(C)Cc1ccc(Oc2ccccc2)cc1,0,0,-86
CCCN(C)C[C@H]1OCCCC[C@H](C)Oc2ccc(NS(=O)(=O)c3ccc(C)cc3)cc2C(=O)N([C@@H](C)CO)C[C@@H]1C,-,0,-90
COc1ccc(CN(C)C[C@H]2OCCCC[C@@H](C)Oc3ccc(NS(=O)(=O)c4ccc(Cl)cc4)cc3C(=O)N([C@@H](C)CO)C[C@H]2C)cc1,0,0,0
CC(=O)N(C)C[C@H]1Oc2ncc(-c3ccc(C#N)cc3)cc2C(=O)N([C@H](C)CO)C[C@@H]1C,0,32,0
COc1ccc(CN2CC3(C2)CN(Cc2ccc4c(c2)OCO4)[C@@H](CO)c2[nH]c4cc(OC)ccc4c23)cc1,-,0,-83.9
CCCN(C)C[C@@H]1OCCCC[C@H](C)Oc2ccc(NC(=O)c3ccccc3)cc2C(=O)N([C@H](C)CO)C[C@@H]1C,-,0,-
C[C@H]1CN([C@@H](C)CO)C(=O)c2cccc(NS(=O)(=O)c3ccc(Cl)cc3)c2O[C@@H]1CN(C)C(=O)Nc1ccc2c(c1)OCO2,0,0,0
CCNC(=O)C[C@H]1CC[C@H]2[C@@H](COc3ccc(NC(=O)Nc4ccccc4C)cc3C(=O)N2C)O1,-,0,0
CO[C@@H]1CN(C)C(=O)c2ccc(NC(=O)NC(C)C)cc2OC[C@@H](C)N(Cc2ccccc2)C[C@H]1C,-,0,-85
CCCN1[C@@H]2c3cccc(=O)n3C[C@@H]2[C@@H](CO)[C@@H]1C(=O)N[C@@H](C)c1ccccc1,-,0,0
COC(=O)c1cc(-c2ccccc2)sc1NC(=S)NCc1ccccn1,0,-,-
COCCNC(=O)C[C@@H]1C[C@@H]2c3cc(N(C)C)ccc3O[C@@H]2[C@H](CO)O1,0,?,0
CCCNC(=O)Nc1ccc2c(c1)OC[C@H](C)N(Cc1ccccc1)C[C@H](C)[C@@H](OC)CN(C)C2=O,-,0,0
COc1ccc(S(=O)(=O)N(C)C[C@H]2Oc3cc(C#CC4CCCCC4)ccc3S(=O)(=O)N([C@@H](C)CO)C[C@H]2C)cc1,-,0,0
O=C(C[C@H]1CC[C@@H]2[C@H](COC[C@H](O)CN2C(=O)c2ccccc2F)O1)N1CCCCC1,-,0,0
C[C@H](CO)N1C[C@H](C)[C@H](CN(C)Cc2cccnc2)Oc2cc(C3=CCCCC3)ccc2S1(=O)=O,?,-,0
C[C@H]1CN([C@@H](C)CO)C(=O)c2cccc(NS(=O)(=O)c3ccc(F)cc3)c2O[C@H]1CN(C)Cc1ccc(Cl)c(Cl)c1,0,0,-82
C[C@H](CO)N1C[C@H](C)[C@@H](CN(C)C(=O)Nc2cccc3ccccc23)OCCCC[C@H](C)Oc2ccc(NS(=O)(=O)c3ccccc3)cc2C1=O,-,0,0
COc1ccc2c3c([nH]c2c1)[C@@H](CO)N(Cc1cccc(Cl)c1)CC31CN(C(C)=O)C1,-,0,-88.6
Cc1ccc(S(=O)(=O)N(C)C[C@@H]2OCCCC[C@H](C)Oc3ccc(NC(=O)Nc4ccccc4)cc3C(=O)N([C@H](C)CO)C[C@@H]2C)cc1,-,0,?
C[C@@H]1CN([C@H](C)CO)C(=O)c2cc(NC(=O)Nc3ccc4c(c3)OCO4)ccc2O[C@@H](C)CCCCO[C@@H]1CN(C)S(=O)(=O)c1ccc(F)cc1,0,0,-84
COc1cccc(-c2ccc([C@@H]3[C@H](CO)N(C(C)=O)C34CN(C(C)=O)C4)cc2)c1,-,0,0
COc1ccc(CN(C)C[C@H]2Oc3ccc(NC(=O)NC4CCCCC4)cc3CC(=O)N([C@@H](C)CO)C[C@@H]2C)cc1,0,0,0
CO[C@H]1CN(C)C(=O)c2ccc(NC(=O)c3ccc(-c4ccccc4)cc3)cc2OC[C@H](C)NC[C@@H]1C,-,0,0
SMILES,IDH1 mut inh,GASC1 inh,Pf Dd2 inh
Cc1ccc(S(=O)(=O)Nc2ccc3c(c2)C(=O)N([C@H](C)CO)C[C@@H](C)[C@H](CN(C)C(=O)NC(C)C)OCCCC[C@@H](C)O3)cc1,0,0,0
COc1ccccc1C#Cc1ccc([C@H]2[C@@H](C#N)N(C(=O)C3CC3)[C@H]2CO)cc1,-,0,-85
O=C(CSc1nnc(-c2cccc(F)c2)n1-c1ccccc1)NC1CCCC1,0,-,-
Cc1noc(C)c1NC(=O)N(C)C[C@@H]1OCCCC[C@@H](C)Oc2ccc(NC(=O)Nc3cccc4ccccc34)cc2C(=O)N([C@@H](C)CO)C[C@@H]1C,0,-,0
C[C@@H]1CCCCO[C@@H](CN(C)S(=O)(=O)c2cccs2)[C@@H](C)CN([C@@H](C)CO)C(=O)c2cc(NC(=O)Cc3ccccc3)ccc2O1,0,0,0
CO[C@H]1CN(C)C(=O)c2ccc(NC(=O)c3ccc4c(c3)OCO4)cc2OC[C@@H](C)N(CC2CC2)C[C@H]1C,0,0,0
C[C@@H]1CCCCO[C@@H](CN(C)Cc2ccc(Cl)c(Cl)c2)[C@@H](C)CN([C@H](C)CO)C(=O)c2cc(NC(=O)c3ccccc3)ccc2O1,0,0,0
Cc1ccc(S(=O)(=O)N(C)C[C@@H]2Oc3ccc(NC(=O)CCCCCC(=O)Nc4ccccc4N)cc3CC(=O)N([C@@H](C)CO)C[C@H]2C)cc1,0,0,0
Cc1ccc(S(=O)(=O)N(C)C[C@@H]2OCCCC[C@H](C)Oc3ccc(NC(=O)Nc4ccc5c(c4)OCO5)cc3C(=O)N([C@H](C)CO)C[C@@H]2C)cc1,0,0,0
Cc1ccccc1S(=O)(=O)N(C)C[C@H]1OCc2ccccc2-c2c(n(C)c3ccccc23)C(=O)N([C@H](C)CO)C[C@H]1C,0,0,-84
COc1ccc(NC(=O)Nc2ccc3c(c2)CC(=O)N([C@@H](C)CO)C[C@@H](C)[C@@H](CN(C)CC2CC2)O3)cc1,-,0,-82.6
COc1ccc2c3c([nH]c2c1)[C@@H](CO)N(Cc1cc(F)ccc1F)CC31CCN(C(=O)CN(C)C)CC1,-,0,-85
COc1ccc(NC(=O)Nc2ccc3c(c2)C(=O)N([C@H](C)CO)C[C@@H](C)[C@@H](CN(C)S(=O)(=O)c2ccc(OC)cc2)OCCCC[C@H](C)O3)cc1,0,0,0
C[C@@H]1CCCCO[C@@H](CN(C)Cc2ccc(Cl)c(Cl)c2)[C@H](C)CN([C@H](C)CO)C(=O)c2cc(NC(=O)CCC(F)(F)F)ccc2O1,0,0,-88.0
CCC(=O)Nc1ccc2c(c1)OC[C@H](C)N(Cc1ccccn1)C[C@@H](C)[C@@H](OC)CN(C)C2=O,0,0,0
C[C@@H]1CN([C@H](C)CO)S(=O)(=O)c2ccc(C#Cc3ccccc3F)cc2O[C@H]1CN(C)C(=O)c1ccc2c(c1)OCO2,-,0,-81!
C[C@@H]1CN([C@@H](C)CO)C(=O)c2cc(-c3cncnc3)cnc2O[C@@H]1CN(C)Cc1ccc(Oc2ccccc2)cc1,0,?,0

# Compound activity as filed in PubChem.
